Measurements reported in ChEMBL document CHEMBL3259663, “3-Amido-3-aryl-piperidines: A Novel Class of Potent, Selective, and Orally Active GlyT1 Inhibitors” (ACS Med Chem Lett, 2014).
Values after ≈ are worked out from the molar mass of the structure shown. Active and inactive are the calls of the source. The calls are words filed in the database; no cut-off is given here.

What was measured:
[1] = Solubility of the compound at pH 6.5 by lyophilization solubility assay; format: physicochemical; conditions: buffer
Procedure, shortened: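 Lyophilization solubility assay. DMSO solution of compound is lyophilized, dissolved in 0.05 M phosphate buffer pH 6.5, stirred 1 h, then shaken 2 h.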

[2] = Permeability of the compound by PAMPA; format: physicochemical; conditions: read-out: permeability
[3] = Intrinsic clearance in human liver microsomes; format: ADME; conditions: read-out: CLH
[4] = molecular target: hERG (KCNH2) (Homo sapiens, UniProt Q12809); experiment: Inhibition of human ERG channel by Patch clamp assay
[5] = molecular target: Cytochrome P450 3A4 (Homo sapiens, UniProt P08684); experiment: Inhibition of CYP3A4 (unknown origin); format: ADME
[6] = molecular target: Cytochrome P450 2D6 (Homo sapiens, UniProt P10635); experiment: Inhibition of CYP2D6 (unknown origin); format: ADME
[7] = molecular target: Cytochrome P450 2C9 (Homo sapiens, UniProt P11712); experiment: Inhibition of CYP2C9 (unknown origin); format: ADME
[8] = test system: MDR1 (P-gp); experiment: Efflux ratio of permeability in pig LLC-PK1 cells expressing human MDR1; format: ADME, cell-based, Sus scrofa
Procedure, shortened: (§1)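 Efflux ratio measured in LLC-PK1 cells stably expressing human MDR1 or mouse MDR1A.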

[9] = molecular target: Cytochrome P450 2C19 (Homo sapiens, UniProt P33261); experiment: Inhibition of CYP2C19 (unknown origin); format: ADME
[10] = test system: MDR1A (P-gp); experiment: Efflux ratio of permeability in pig LLC-PK1 cells expressing mouse MDR1A; format: ADME, cell-based, Sus scrofa; procedure, shortened: as §1
[11] = test system: Salmonella typhimurium; experiment: Genotoxicity in Salmonella typhimurium by Ames test; format: toxicity, organism-based; conditions: salmonella enterica subsp. enterica serovar typhimurium
[12] = Dissociation constant, pKa of the compound by capillary electrophoresis; format: physicochemical
Procedure, shortened: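 pKa determined by capillary electrophoresis.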

[13] = Clearance in mouse at 1.7 mg/kg, iv; format: ADME, organism-based; design: dose 1.7 mg/kg, route intravenous; conditions: in vivo
Procedure, shortened: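 Mouse PK, single iv dose of 1.7 mg/kg. Values are the average of two independent experiments.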

[14] = Oral bioavailability in mouse at 7.7 mg/kg; format: ADME, organism-based; conditions: in vivo
Procedure, shortened: (§2)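 Mouse PK after a 7.7 mg/kg oral dose. Brain/plasma ratio taken at 1.5 h. Values are the average of two independent experiments.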

[15] = Half life in mouse at 7.7 mg/kg, po; format: ADME, organism-based; design: dose 7.7 mg/kg, route oral; conditions: in vivo; procedure, shortened: as §2
[16] = Ratio of drug level from brain to plasma in mouse at 7.7 mg/kg, po after 1.5 hrs; format: ADME, organism-based; design: dose 7.7 mg/kg, route oral; conditions: brain and plasma, read-out: BPR; procedure, shortened: as §2
[17] = Fraction unbound in mouse at 7.7 mg/kg, po; format: ADME, organism-based; design: dose 7.7 mg/kg, route oral; conditions: in vivo, read-out: PPB; procedure, shortened: as §2
[18] = test system: Mus musculus; experiment: Inhibition of L687414-induced hyperlocomotion in po dosed mouse assessed horizontal activity; format: functional
Procedure, shortened: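 Oral dosing in mice against L-687,414-induced hyperlocomotion. Horizontal activity counts recorded over 60 min, mean per group, n = 8 per group. ID₅₀ is the dose producing 50% inhibition of the hyperlocomotion.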

[19] = test system: Mus musculus; experiment: Inhibition of L687414-induced hyperlocomotion in po dosed mouse assessed horizontal activity at 8 ng/ml plasma concentration; format: functional, organism-based
[20] = test system: Striatum; experiment: Maximal induction of extracellular glycine level in rat striatum at 10 mg/kg, po relative to basal level; format: functional
Procedure, shortened: (§3)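 Rat striatal microdialysis after a 10 mg/kg oral dose. Extracellular glycine measured as fold over basal levels, with sampling stopped at 3 h. Plasma and brain exposures determined at 3 h post-dose. n = 6.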

[21] = test system: Striatum; experiment: Induction of extracellular glycine level in rat striatum at 10 mg/kg, po after 3 hrs relative to basal level; format: functional; procedure, shortened: as §3
[22] = test system: Striatum; experiment: Effect on plasma glycine level in rat striatum at 10 mg/kg, po; format: functional; procedure, shortened: as §3
[23] = molecular target: T1, Sodium- and chloride-dependent glycine transporter 1 (Mus musculus, UniProt P28571); experiment: Inhibition of mouse GlyT1
T1 sequence (P28571 whole entry): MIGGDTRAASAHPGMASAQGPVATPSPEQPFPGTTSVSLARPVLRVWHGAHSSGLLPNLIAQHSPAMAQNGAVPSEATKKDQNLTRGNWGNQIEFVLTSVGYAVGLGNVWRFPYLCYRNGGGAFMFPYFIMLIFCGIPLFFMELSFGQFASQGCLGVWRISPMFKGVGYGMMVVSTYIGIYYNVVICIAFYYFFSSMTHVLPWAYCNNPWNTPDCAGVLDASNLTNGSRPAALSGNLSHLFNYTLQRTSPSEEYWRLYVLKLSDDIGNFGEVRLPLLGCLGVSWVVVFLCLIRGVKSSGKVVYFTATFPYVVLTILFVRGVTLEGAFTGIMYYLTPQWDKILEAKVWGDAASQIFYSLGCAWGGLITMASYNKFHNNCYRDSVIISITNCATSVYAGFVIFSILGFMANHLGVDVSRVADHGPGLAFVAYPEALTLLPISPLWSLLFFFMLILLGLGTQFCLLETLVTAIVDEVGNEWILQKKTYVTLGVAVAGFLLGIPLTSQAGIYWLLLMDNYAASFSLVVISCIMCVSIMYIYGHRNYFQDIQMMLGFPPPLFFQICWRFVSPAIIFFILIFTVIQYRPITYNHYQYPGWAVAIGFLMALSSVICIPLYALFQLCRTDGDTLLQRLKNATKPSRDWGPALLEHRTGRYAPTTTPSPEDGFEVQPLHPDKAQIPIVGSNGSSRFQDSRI

[24] = Ratio of drug level in rat brain after 3 hrs to EC50 for human GlyT1 by [3H]glycine uptake assay

Cytochrome P450 2C19, sequence (P33261 whole entry): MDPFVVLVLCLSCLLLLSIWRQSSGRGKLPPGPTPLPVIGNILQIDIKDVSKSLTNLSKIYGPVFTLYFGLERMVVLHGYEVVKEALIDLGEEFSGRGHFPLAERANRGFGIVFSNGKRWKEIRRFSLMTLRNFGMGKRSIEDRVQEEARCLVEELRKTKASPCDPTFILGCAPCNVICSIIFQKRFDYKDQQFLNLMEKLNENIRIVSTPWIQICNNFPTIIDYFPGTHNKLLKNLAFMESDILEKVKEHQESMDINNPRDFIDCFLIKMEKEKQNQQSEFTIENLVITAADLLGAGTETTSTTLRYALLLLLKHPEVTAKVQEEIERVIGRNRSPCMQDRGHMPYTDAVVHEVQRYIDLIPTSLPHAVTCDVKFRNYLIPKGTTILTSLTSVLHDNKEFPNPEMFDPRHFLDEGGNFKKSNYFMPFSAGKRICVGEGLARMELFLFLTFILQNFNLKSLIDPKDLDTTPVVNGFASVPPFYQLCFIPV
Cytochrome P450 3A4, sequence (P08684 whole entry): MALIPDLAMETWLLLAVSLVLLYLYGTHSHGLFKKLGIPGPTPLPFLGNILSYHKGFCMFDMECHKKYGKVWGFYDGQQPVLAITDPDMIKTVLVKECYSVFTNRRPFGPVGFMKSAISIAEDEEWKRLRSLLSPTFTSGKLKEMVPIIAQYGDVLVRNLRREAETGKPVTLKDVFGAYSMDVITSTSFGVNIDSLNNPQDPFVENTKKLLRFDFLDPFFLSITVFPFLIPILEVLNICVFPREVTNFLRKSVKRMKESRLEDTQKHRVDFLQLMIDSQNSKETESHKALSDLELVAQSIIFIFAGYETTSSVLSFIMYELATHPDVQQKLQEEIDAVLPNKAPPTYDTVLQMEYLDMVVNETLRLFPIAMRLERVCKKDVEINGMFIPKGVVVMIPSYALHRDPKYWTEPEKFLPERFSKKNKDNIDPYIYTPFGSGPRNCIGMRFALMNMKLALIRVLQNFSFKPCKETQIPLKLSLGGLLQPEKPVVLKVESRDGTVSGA
Cytochrome P450 2D6, sequence (P10635 whole entry): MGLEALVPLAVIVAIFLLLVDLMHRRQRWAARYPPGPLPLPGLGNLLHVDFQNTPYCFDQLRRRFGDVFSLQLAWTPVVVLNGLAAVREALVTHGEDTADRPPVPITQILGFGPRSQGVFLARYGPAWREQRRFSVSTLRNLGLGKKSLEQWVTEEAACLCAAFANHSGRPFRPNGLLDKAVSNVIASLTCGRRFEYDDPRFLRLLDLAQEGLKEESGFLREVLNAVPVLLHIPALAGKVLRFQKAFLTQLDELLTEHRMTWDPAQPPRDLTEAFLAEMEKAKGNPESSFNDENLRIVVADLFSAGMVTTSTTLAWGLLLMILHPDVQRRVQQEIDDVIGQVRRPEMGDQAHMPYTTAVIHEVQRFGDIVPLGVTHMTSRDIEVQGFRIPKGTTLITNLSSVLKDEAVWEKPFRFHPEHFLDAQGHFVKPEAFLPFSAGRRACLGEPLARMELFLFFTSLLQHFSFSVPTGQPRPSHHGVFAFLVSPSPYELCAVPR
Cytochrome P450 2C9, sequence (P11712 whole entry): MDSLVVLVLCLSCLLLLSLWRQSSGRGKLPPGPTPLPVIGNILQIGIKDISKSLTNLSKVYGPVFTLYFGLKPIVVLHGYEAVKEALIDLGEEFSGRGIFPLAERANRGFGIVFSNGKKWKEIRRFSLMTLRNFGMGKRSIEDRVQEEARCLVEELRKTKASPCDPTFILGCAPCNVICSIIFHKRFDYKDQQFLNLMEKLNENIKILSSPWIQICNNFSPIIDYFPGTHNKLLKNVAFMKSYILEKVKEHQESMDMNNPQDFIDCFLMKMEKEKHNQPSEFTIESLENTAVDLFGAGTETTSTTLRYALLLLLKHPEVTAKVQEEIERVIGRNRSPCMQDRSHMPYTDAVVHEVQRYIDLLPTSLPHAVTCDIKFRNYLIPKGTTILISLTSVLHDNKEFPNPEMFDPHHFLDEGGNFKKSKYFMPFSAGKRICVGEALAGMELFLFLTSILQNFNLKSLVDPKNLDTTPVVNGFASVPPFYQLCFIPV
hERG (KCNH2), sequence (Q12809 whole entry): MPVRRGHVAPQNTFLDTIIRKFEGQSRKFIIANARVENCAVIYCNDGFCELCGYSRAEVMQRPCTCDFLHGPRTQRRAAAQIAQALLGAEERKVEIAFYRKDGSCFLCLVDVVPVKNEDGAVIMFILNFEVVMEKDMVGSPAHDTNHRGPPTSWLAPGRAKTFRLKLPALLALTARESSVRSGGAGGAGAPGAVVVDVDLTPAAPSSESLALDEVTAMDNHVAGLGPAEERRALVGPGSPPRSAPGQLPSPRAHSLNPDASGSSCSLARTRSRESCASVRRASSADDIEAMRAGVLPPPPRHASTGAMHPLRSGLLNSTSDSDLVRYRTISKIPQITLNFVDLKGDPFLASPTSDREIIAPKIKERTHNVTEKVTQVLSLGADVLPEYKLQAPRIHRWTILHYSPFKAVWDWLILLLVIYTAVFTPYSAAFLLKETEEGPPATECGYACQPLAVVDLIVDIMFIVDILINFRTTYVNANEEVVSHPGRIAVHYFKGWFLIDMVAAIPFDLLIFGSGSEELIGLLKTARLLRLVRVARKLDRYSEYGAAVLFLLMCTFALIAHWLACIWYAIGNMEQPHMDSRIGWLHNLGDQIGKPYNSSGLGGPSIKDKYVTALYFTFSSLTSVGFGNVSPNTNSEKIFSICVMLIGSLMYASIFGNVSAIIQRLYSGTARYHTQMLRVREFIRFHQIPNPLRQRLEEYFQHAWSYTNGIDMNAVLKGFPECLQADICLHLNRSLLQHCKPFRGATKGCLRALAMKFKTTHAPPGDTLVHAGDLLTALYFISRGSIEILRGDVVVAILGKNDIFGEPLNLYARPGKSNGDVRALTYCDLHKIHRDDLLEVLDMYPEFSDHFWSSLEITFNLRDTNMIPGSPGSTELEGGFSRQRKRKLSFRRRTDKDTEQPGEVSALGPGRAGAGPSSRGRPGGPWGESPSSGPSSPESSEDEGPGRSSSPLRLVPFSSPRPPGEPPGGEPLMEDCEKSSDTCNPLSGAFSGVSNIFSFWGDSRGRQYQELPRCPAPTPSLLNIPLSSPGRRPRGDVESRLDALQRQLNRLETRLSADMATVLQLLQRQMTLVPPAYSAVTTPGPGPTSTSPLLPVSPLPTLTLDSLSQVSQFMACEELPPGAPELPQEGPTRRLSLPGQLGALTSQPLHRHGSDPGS

solubility [1]: 147 µg/mL (≈ 335 µM)
Papp [2]: 7.4 ×10⁻⁶ cm/s
microsomal CLint [3]: 19 µL/min/mg
IC50 [5]: > 50 µM
IC50 [6]: 16 µM
IC50 [7]: > 50 µM
efflux ratio [8]: 0.9
IC50 [9]: 46 µM
efflux ratio [10]: 1.5
pKa [12]: 7.72
clearance [13]: 54 mL/min/kg
bioavailability [14]: 100%
half-life [15]: 4.2 h
Kp at 1.5 h [16]: 4.3
fraction unbound [17]: 0.017
EC50 [23]: 0.005 µM
Compound: COc1cc(C(F)(F)F)cc(SC)c1C(=O)N[C@@]1(c2ccccc2)CCCN(C)C1
IC20 [4]: 5.4 µM
Activity [11]: Non-toxic
inhibition [18]: Dose-dependent effect
ED50 ([18]; read-out: ID50 (the source's name)): 1.5 mg/kg
inhibition [19]: Active
fold change (FC) [20]: 1.7
fold change (FC) [21]: 1.5
Activity [22]: 713 ng/mL
Ratio [24]: 13
